Key:
Assay type in all cases: functional
BT-549 = assay: Growth inhibition of human BT549 cells assessed as cell growth at 10 nM relative to untreated control; settings: read-out: Activity
A549 [1] = assay: Growth inhibition of human A549 cells assessed as cell growth at 100 nM relative to untreated control; settings: read-out: Activity
HCT-15 = assay: Growth inhibition of human HCT15 cells assessed as cell growth at 100 nM relative to untreated control; settings: read-out: Activity
Procedure, shortened: (§1)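 Run externally at the National Cancer Institute as a 59-cell-line panel screen, with concentrations up to 100 μM. Growth was scored relative to control, where negative growth or total cell kill was possible. Data are in the Supporting Information.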

SK-MEL-28 = assay: Growth inhibition of human SK-MEL-28 cells assessed as cell growth at 100 nM relative to untreated control; settings: read-out: Activity
SK-MEL-5 = assay: Growth inhibition of human SK-MEL-5 cells assessed as cell growth at 100 nM relative to untreated control; settings: read-out: Activity
UACC-257 [2] = assay: Growth inhibition of human UACC257 cells assessed as cell growth at 100 nM relative to untreated control; settings: read-out: Activity
CAKI-1 [3] = assay: Growth inhibition of human Caki1 cells assessed as cell growth at 100 nM relative to untreated control; settings: read-out: Activity; procedure, shortened: as §1
SN12C [4] = assay: Growth inhibition of human SN12C cells assessed as cell growth at 100 nM relative to untreated control; settings: read-out: Activity
TK-10 [5] = assay: Growth inhibition of human TK10 cells assessed as cell growth at 100 nM relative to untreated control; settings: read-out: Activity
DU-145 = assay: Growth inhibition of human DU145 cells assessed as cell growth at 100 nM relative to untreated control; settings: read-out: Activity; procedure, shortened: as §1
[6] = Growth inhibition of human Hs 578T cells assessed as cell growth at 100 nM relative to untreated control; settings: read-out: Activity
HL-60(TB) = assay: Growth inhibition of human HL-60(TB) cells assessed as cell growth at 1 uM relative to untreated control; settings: read-out: Activity
K562 [7] = assay: Growth inhibition of human K562 cells assessed as cell growth at 1 uM relative to untreated control; settings: read-out: Activity
SW-620 = assay: Growth inhibition of human SW620 cells assessed as cell growth at 1 uM relative to untreated control; settings: read-out: Activity
LOX IMVI [8] = assay: Growth inhibition of human LOXIMVI cells assessed as cell growth at 1 nM relative to untreated control; settings: read-out: Activity
SK-MEL-2 = assay: Growth inhibition of human SK-MEL-2 cells assessed as cell growth at 1 uM relative to untreated control; settings: read-out: Activity
SK-OV-3 = assay: Growth inhibition of human SKOV3 cells assessed as cell growth at 1 uM relative to untreated control; settings: read-out: Activity
OVCAR-8 = assay: Growth inhibition of human OVCAR8 cells assessed as cell growth at 1 nM relative to untreated control; settings: read-out: Activity
NCI/ADR-RES = assay: Growth inhibition of human NCI/ADR-RES cells assessed as cell growth at 1 nM relative to untreated control; settings: read-out: Activity
T47D = assay: Growth inhibition of human T47D cells assessed as cell growth at 1 nM relative to untreated control; settings: read-out: Activity
CCRF-CEM [9] = assay: Growth inhibition of human CCRF-CEM cells assessed as cell growth at 10 nM relative to untreated control; settings: read-out: Activity
NCI-H226 = assay: Growth inhibition of human NCI-H226 cells assessed as cell growth at 10 nM relative to untreated control; settings: read-out: Activity
786-0 = assay: Growth inhibition of human 786-0 cells assessed as cell growth at 1 uM relative to untreated control; settings: read-out: Activity
SN12C [10] = assay: Growth inhibition of human SN12C cells assessed as cell growth at 1 uM relative to untreated control; settings: read-out: Activity
TK-10 [11] = assay: Growth inhibition of human TK10 cells assessed as cell growth at 1 uM relative to untreated control; settings: read-out: Activity
[12] = Growth inhibition of human Hs 578T cells assessed as cell growth at 1 uM relative to untreated control; settings: read-out: Activity
CCRF-CEM [13] = assay: Growth inhibition of human CCRF-CEM cells assessed as cell growth at 10 uM relative to untreated control; settings: read-out: Activity
HOP-92 = assay: Growth inhibition of human HOP92 cells assessed as cell growth at 10 uM relative to untreated control; settings: read-out: Activity; procedure, shortened: as §1
NCI-H460 [14] = assay: Growth inhibition of human NCI-H460 cells assessed as cell growth at 10 uM relative to untreated control; settings: read-out: Activity
OVCAR-4 = assay: Growth inhibition of human OVCAR4 cells assessed as cell growth at 10 uM relative to untreated control; settings: read-out: Activity
PC-3 = assay: Growth inhibition of human PC3 cells assessed as cell growth at 10 uM relative to untreated control; settings: read-out: Activity
K562 [15] = assay: Growth inhibition of human K562 cells
SR = assay: Growth inhibition of human SR cells
NCI-H460 [16] = assay: Growth inhibition of human NCI-H460 cells
NCI-H522 = assay: Growth inhibition of human NCI-H522 cells
HCC 2998 = assay: Growth inhibition of human HCC2998 cells; settings: read-out: LC50 (the source's name); procedure, shortened: as §1
Malme-3M = assay: Growth inhibition of human MALME-3M cells
UACC-257 [17] = assay: Growth inhibition of human UACC257 cells
[18] = Growth inhibition of human […] cells assessed as cell growth at 1 nM relative to untreated control; settings: read-out: Activity
A549 [19] = assay: Growth inhibition of human A549 cells assessed as cell growth at 1 nM relative to untreated control; settings: read-out: Activity
EKVX = assay: Growth inhibition of human EKVX cells assessed as cell growth at 1 nM relative to untreated control; settings: read-out: Activity; procedure, shortened: as §1
MCF7 = assay: Growth inhibition of human MCF7 cells
KM12 = assay: Growth inhibition of human KM12 cells assessed as cell growth at 10 nM relative to untreated control; settings: read-out: Activity
SNB-19 = assay: Growth inhibition of human SNB19 cells assessed as cell growth at 10 nM relative to untreated control; settings: read-out: Activity
LOX IMVI [20] = assay: Growth inhibition of human LOXIMVI cells assessed as cell growth at 10 nM relative to untreated control; settings: read-out: Activity
IGROV-1 = assay: Growth inhibition of human IGROV1 cells assessed as cell growth at 10 nM relative to untreated control; settings: read-out: Activity
OVCAR-3 = assay: Growth inhibition of human OVCAR-3 cells assessed as cell growth at 10 nM relative to untreated control; settings: read-out: Activity
CAKI-1 [21] = assay: Growth inhibition of human Caki1 cells assessed as cell growth at 10 nM relative to untreated control; settings: read-out: Activity; procedure, shortened: as §1
[22] = read-out: LC50 (the source's name)

COc1ccc2c(c1)[nH]c1c(C)c(OS(=O)(=O)c3cccc4c(N(C)C)cccc34)ccc12
growth at 0.01 µM (BT-549): 90% | growth at 0.1 µM (A549 [1]): 95% | growth at 0.1 µM (HCT-15): 92% | growth at 0.1 µM (SK-MEL-28): 75% | growth at 0.1 µM (SK-MEL-5): 91% | growth at 0.1 µM (UACC-257 [2]): 97% | growth at 0.1 µM (CAKI-1 [3]): 81% | growth at 0.1 µM (SN12C [4]): 97% | growth at 0.1 µM (TK-10 [5]): 107% | growth at 0.1 µM (DU-145): 103% | growth at 0.1 µM [6]: 88% | growth at 1 µM (HL-60(TB)): -9% | growth at 1 µM (K562 [7]): 5% | growth at 1 µM (SW-620): 24% | growth at 0.001 µM (LOX IMVI [8]): 95% | growth at 1 µM (SK-MEL-2): 50% | growth at 1 µM (SK-OV-3): 32% | growth at 0.001 µM (OVCAR-8): 107% | growth at 0.001 µM (NCI/ADR-RES): 107% | growth at 0.001 µM (T47D): 95% | growth at 0.01 µM (CCRF-CEM [9]): 92% | growth at 0.01 µM (NCI-H226): 88% | growth at 1 µM (786-0): 30% | growth at 1 µM (SN12C [10]): 51% | growth at 1 µM (TK-10 [11]): 48% | growth at 1 µM [12]: 20% | growth at 10 µM (CCRF-CEM [13]): 1% | growth at 10 µM (HOP-92): -1% | growth at 10 µM (NCI-H460 [14]): -3% | growth at 10 µM (OVCAR-4): 30% | growth at 10 µM (PC-3): 7% | GI50 (K562 [15]): 3.01 µM | TGI (K562 [15]): > 100 µM | CC50 (K562 [15]; [22]): > 100 µM | GI50 (SR): 3.51 µM | TGI (SR): > 100 µM | CC50 (SR; [22]): > 100 µM | GI50 (NCI-H460 [16]): 3.46 µM | TGI (NCI-H460 [16]): 55.5 µM | CC50 (NCI-H460 [16]; [22]): > 100 µM | GI50 (NCI-H522): 9.97 µM | TGI (NCI-H522): > 100 µM | CC50 (NCI-H522; [22]): > 100 µM | CC50 (HCC 2998): > 100 µM | GI50 (Malme-3M): 3.62 µM | TGI (Malme-3M): > 100 µM | CC50 (Malme-3M; [22]): > 100 µM | GI50 (UACC-257 [17]): 11.5 µM | TGI (UACC-257 [17]): > 100 µM | CC50 (UACC-257 [17]; [22]): > 100 µM | growth at 0.001 µM [18]: 99% | growth at 0.001 µM (A549 [19]): 101% | growth at 0.001 µM (EKVX): 99% | GI50 (MCF7): 2.71 µM | TGI (MCF7): > 100 µM | CC50 (MCF7; [22]): > 100 µM | growth at 0.01 µM (KM12): 102% | growth at 0.01 µM (SNB-19): 88% | growth at 0.01 µM (LOX IMVI [20]): 92% | growth at 0.01 µM (IGROV-1): 110% | growth at 0.01 µM (OVCAR-3): 100% | growth at 0.01 µM (CAKI-1 [21]): 86%
